Measurements as given in ChEMBL document CHEMBL1140681, “Structure-based design of alpha-amido aldehyde containing gluten peptide analogues as modulators of HLA-DQ2 and transglutaminase 2” (Bioorg Med Chem, 2007).
Calls of active or inactive are those of the source. The calls are words filed in the database; no cut-off is given here. Square brackets hold non-standard residues; d marks the D form. Peptide text beside a SMILES is read from it. * marks the point of attachment. 5FAM = O=C1OC2(c3ccc(O)cc3Oc3cc(O)ccc32)c2ccc(C(=O)*)cc21; Orn = NCCC[C@H](N)C(=O)O; Dab = NCC[C@H](N)C(=O)O; Dap = NC[C@H](N)C(=O)O; Glyoxylyl = O=CC(=O)*

How the values were obtained:
[1] = target: T1, Protein-glutamine gamma-glutamyltransferase (Homo sapiens, UniProt P21980); test: Inhibition of human recombinant TG2
T1 sequence (P21980 whole entry): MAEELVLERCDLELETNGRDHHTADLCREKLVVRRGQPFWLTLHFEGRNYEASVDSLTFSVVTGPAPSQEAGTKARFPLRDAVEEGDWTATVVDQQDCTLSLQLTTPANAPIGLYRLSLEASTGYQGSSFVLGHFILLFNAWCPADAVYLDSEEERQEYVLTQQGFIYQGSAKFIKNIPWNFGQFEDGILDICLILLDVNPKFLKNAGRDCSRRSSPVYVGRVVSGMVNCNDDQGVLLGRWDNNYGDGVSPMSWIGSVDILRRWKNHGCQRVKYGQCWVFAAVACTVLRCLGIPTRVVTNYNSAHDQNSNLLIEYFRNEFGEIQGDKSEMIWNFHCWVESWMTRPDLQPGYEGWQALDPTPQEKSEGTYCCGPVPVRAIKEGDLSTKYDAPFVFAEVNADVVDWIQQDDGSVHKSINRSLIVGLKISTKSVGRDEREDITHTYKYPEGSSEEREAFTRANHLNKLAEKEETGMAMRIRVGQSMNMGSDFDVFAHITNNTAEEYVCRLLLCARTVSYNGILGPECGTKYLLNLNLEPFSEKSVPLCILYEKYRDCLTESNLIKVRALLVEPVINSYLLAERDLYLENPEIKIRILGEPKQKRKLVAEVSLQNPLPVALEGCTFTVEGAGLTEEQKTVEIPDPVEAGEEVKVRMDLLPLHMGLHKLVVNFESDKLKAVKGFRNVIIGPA
Outline: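 Continuous spectrophotometric coupled deamidation assay with recombinant human TG2: MOPS buffer pH 7.2 with CaCl2, EDTA, α-ketoglutarate, glutamate dehydrogenase and NADH; Z-Gln-Gly substrate (10–40 mM); reaction started by adding TG2. Velocities from linear regression; Ki by non-linear fitting of velocity vs ZQG to Michaelis-Menten with Vmax fixed at the uninhibited value.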

[2] = target: T2, Protein-glutamine gamma-glutamyltransferase (Homo sapiens) (UniProt P21980); test: Inhibition of human recombinant TG2 at 500 uM
T2 sequence (whole entry): T1 sequence (P21980 whole entry)

[3] = tested on: VAVY; test: Induction of cell proliferation in HLA-DQ2 homozygous B-lymphoblastoid VAVY cells at 10 uM after overnight incubation; type: functional, cell-based; settings: Homo sapiens
Outline: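 γ-Irradiated (12,000 rads) VAVY cells at 2×10^6 cells/ml pulsed with 10 μM peptide for 2 h or overnight, then washed out by centrifugation (800g, 3 min, 4°C). Re-suspended APCs (1×10^6/ml) co-cultured 48 h with equal volume of P28 TCL1 T cells (1×10^6/ml); [³H]thymidine 1 μCi/well for 18–24 h; proliferation by scintillation counting.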

[4] = Enhancement of antigen presentation in HLA-DQ2 homozygous B-lymphoblastoid VAVY cells; type: functional, cell-based, Homo sapiens
Outline: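 VAVY cells γ-irradiated (12,000 rads), pulsed with peptides for 10 h, washed by centrifugation, then co-cultured 1:1 with DQ2-αI-responsive polyclonal T cells for 48 h. [³H]thymidine (1 μCi/well) added for 18–24 h; incorporated radioactivity counted as a measure of surface peptide-DQ2 complexes; EC50 derived from titration.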

[5] = target: T2, Protein-glutamine gamma-glutamyltransferase (Homo sapiens); test: Inhibition of human recombinant TG2 at 100 uM
[6] = target: T2, Protein-glutamine gamma-glutamyltransferase (Homo sapiens); test: Inhibition of human recombinant TG2 at 750 uM

SMILES | Ki [1] [µM] | EC50 [4] [µM] | further results
CC(C)C[C@H](NC(=O)[C@H](CNC(=O)C=O)NC(=O)[C@@H]1CCCN1C(=O)[C@H](CCC(N)=O)NC(=O)[C@@H]1CCCN1)C(=O)N1CCC[C@H]1C(=O)N[C@@H](Cc1ccccc1)C(=O)O (H-PQP[Dap](Glyoxylyl)LPF-OH) | 300 |  | 
CC(C)C[C@H](NC(=O)[C@H](CCCCNC(=O)C=O)NC(=O)[C@@H]1CCCN1C(=O)[C@H](CCC(N)=O)NC(=O)[C@@H]1CCCN1)C(=O)N1CCC[C@H]1C(=O)N[C@@H](Cc1ccccc1)C(=O)O (H-PQPK(Glyoxylyl)LPF-OH) |  |  | Activity [2]: inactive
CC(C)C[C@H](NC(=O)c1ccc2c(c1)C(=O)OC21c2ccc(O)cc2Oc2cc(O)ccc21)C(=O)N[C@@H](CCC(N)=O)C(=O)N1CCC[C@H]1C(=O)N[C@@H](Cc1ccccc1)C(=O)N1CCC[C@H]1C(=O)N[C@@H](CNC(=O)C=O)C(=O)N1CCC[C@H]1C(=O)N[C@@H](CCC(=O)O)C(=O)N[C@@H](CC(C)C)C(=O)N1CCC[C@H]1C(=O)N[C@@H](Cc1ccc(O)cc1)C(=O)O (5FAM-LQPFP[Dap](Glyoxylyl)PELPY-OH) |  | 1 | Activity [3]: Active
CC(C)C[C@H](NC(=O)c1ccc2c(c1)C(=O)OC21c2ccc(O)cc2Oc2cc(O)ccc21)C(=O)N[C@@H](CCC(N)=O)C(=O)N[C@@H](CC(C)C)C(=O)N[C@@H](CCC(N)=O)C(=O)N1CCC[C@H]1C(=O)N[C@@H](Cc1ccccc1)C(=O)N1CCC[C@H]1C(=O)N[C@@H](CCC(N)=O)C(=O)N1CCC[C@H]1C(=O)N[C@@H](CCC(=O)O)C(=O)N[C@@H](CC(C)C)C(=O)N1CCC[C@H]1C(=O)N[C@@H](Cc1ccc(O)cc1)C(=O)N1CCC[C@H]1C(=O)N[C@@H](CCC(N)=O)C(=O)N1CCC[C@H]1C(=O)N[C@@H](CCC(=O)O)C(=O)N[C@@H](CC(C)C)C(=O)N1CCC[C@H]1C(=O)N[C@@H](Cc1ccc(O)cc1)C(=O)O (5FAM-LQLQPFPQPELPYPQPELPY-OH) |  | 0.016 | 
CC(=O)NCC[C@H](NC(=O)[C@@H]1CCCN1C(=O)[C@H](CCC(N)=O)NC(=O)[C@@H]1CCCN1C(=O)c1ccc2c(c1)C(=O)OC21c2ccc(O)cc2Oc2cc(O)ccc21)C(=O)N[C@@H](CC(C)C)C(=O)N1CCC[C@H]1C(=O)N[C@@H](Cc1ccccc1)C(=O)O (5FAM-PQP[Dab](Ac)LPF-OH) |  |  | Activity [5]: inactive
CC(C)C[C@H](NC(=O)[C@H](CCNC(=O)C=O)NC(=O)[C@@H]1CCCN1C(=O)[C@H](CCC(N)=O)NC(=O)[C@@H]1CCCN1)C(=O)N1CCC[C@H]1C(=O)N[C@@H](Cc1ccccc1)C(=O)O (H-PQP[Dab](Glyoxylyl)LPF-OH) | 40 |  | 
CC(C)C[C@H](NC(=O)c1ccc2c(c1)C(=O)OC21c2ccc(O)cc2Oc2cc(O)ccc21)C(=O)N[C@@H](CCC(N)=O)C(=O)N1CCC[C@H]1C(=O)N[C@@H](Cc1ccccc1)C(=O)N1CCC[C@H]1C(=O)N[C@@H](CCC(N)=O)C(=O)N1CCC[C@H]1C(=O)N[C@@H](CCC(=O)O)C(=O)N[C@@H](CC(C)C)C(=O)N1CCC[C@H]1C(=O)N[C@@H](Cc1ccc(O)cc1)C(=O)O (5FAM-LQPFPQPELPY-OH) |  | 3.3 | 
CC(C)C[C@H](NC(=O)[C@H](CCCNC(=O)C=O)NC(=O)[C@@H]1CCCN1C(=O)[C@H](CCC(N)=O)NC(=O)[C@@H]1CCCN1)C(=O)N1CCC[C@H]1C(=O)N[C@@H](Cc1ccccc1)C(=O)O (H-PQP[Orn](Glyoxylyl)LPF-OH) | 200 |  | 
CC(C)C[C@H](NC(=O)[C@H](NC(=O)C=O)NC(=O)[C@@H]1CCCN1C(=O)[C@H](CCC(N)=O)NC(=O)[C@@H]1CCCN1)C(=O)N1CCC[C@H]1C(=O)N[C@@H](Cc1ccccc1)C(=O)O |  |  | Activity [6]: inactive
CC(C)C[C@H](NC(=O)c1ccc2c(c1)C(=O)OC21c2ccc(O)cc2Oc2cc(O)ccc21)C(=O)N[C@@H](CCC(N)=O)C(=O)N[C@@H](CC(C)C)C(=O)N[C@@H](CCC(N)=O)C(=O)N1CCC[C@H]1C(=O)N[C@@H](Cc1ccccc1)C(=O)N1CCC[C@H]1C(=O)N[C@@H](CNC(=O)C=O)C(=O)N1CCC[C@H]1C(=O)N[C@@H](CCC(=O)O)C(=O)N[C@@H](CC(C)C)C(=O)N1CCC[C@H]1C(=O)N[C@@H](Cc1ccc(O)cc1)C(=O)N1CCC[C@H]1C(=O)N[C@@H](CNC(=O)C=O)C(=O)N1CCC[C@H]1C(=O)N[C@@H](CCC(=O)O)C(=O)N[C@@H](CC(C)C)C(=O)N1CCC[C@H]1C(=O)N[C@@H](Cc1ccc(O)cc1)C(=O)O (5FAM-LQLQPFP[Dap](Glyoxylyl)PELPYP[Dap](Glyoxylyl)PELPY-OH) |  | 0.039 | 
